Shown are actives, neighbours in structure and some others; about 4.6% of the full set was active somewhere.
OX1R antag-1 – OX1R (human) antagonism. inhibition, % at 6.6 µM. 330,000 tested, 1.8% active. OX1R-expressing cells, FRET antagonist read-out. O43613. AID 485270; in the data active = inhibition mostly above about 38%, no sharp cut-off; inactive = mostly below about 40%;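 also: 0% = agonist challenge alone and 100% = reference antagonist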
OX1R antag-2 – blocks the human orexin 1 receptor | O43613 | CHO/OX1R cells, Fluo-8 calcium fluorescence, orexin A | inhibition, % at 5 µM | 330,000 tested, 0.43% active;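 active = inhibition above its plate's threshold, mean inhibition of all tested compounds on the plate plus 3 SD, cut at about 37% in these data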;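 also: 0% = orexin A challenge wells and 100% = SB-334867-A antagonist wells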
GPR7 antag – antagonists of human GPR7 (neuropeptides B/W receptor 1). GPR7-expressing cells, fluorescence antagonist assay. inhibition, % at 4.4 µM. 290,000 tested, 1.1% active. AID 1861; in the data active = inhibition above about 16%, passing the limit was not always enough;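 also: cells stimulated with the agonist NPW; 0% = agonist with vehicle and 100% = vehicle without agonist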
CHO parental Ca – signal in parental CHO cells, OX1R antagonist counter-screen | parental CHO-K1, ATP-induced calcium, Fluo-8 fluorescence | inhibition, % at 5.6 µM | 330,000 tested, 0.63% active | AID 463079;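 active = inhibition above that plate's mean sample inhibition plus 3 SD, cut at about 26% in these data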;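 also: 0% = ATP-challenged DMSO wells and 100% = DMSO wells without ATP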
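Test system: parental CHO cells; detection: calcium-sensitive Fluo-8 fluorescence; evaluation: percent inhibition of calcium signal; also added: ATP as calcium-mobilizing challenge; repeats: one well per compound; control set: ATP-challenged DMSO wells low, unchallenged DMSO wells high; compound: single nominal dose of 5.6 µM per compound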
TAAR1 antagonist – antagonists of human TAAR1; Q96RJ0; CHO RD-HGA16 TAAR1, Fluo-8 calcium fluorescence, antagonist; inhibition, % at 3 µM; 360,000 tested, 1.5% active; AID 624466;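 active = inhibition above a per-plate cutoff, the mean inhibition of test compounds on that plate plus 3 SD, cut at about 49% in these data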;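 also: 0% = DMSO plus EC80 beta-PEA response and 100% = DMSO alone without agonist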
Target sequence (Q96RJ0 whole entry, looked up): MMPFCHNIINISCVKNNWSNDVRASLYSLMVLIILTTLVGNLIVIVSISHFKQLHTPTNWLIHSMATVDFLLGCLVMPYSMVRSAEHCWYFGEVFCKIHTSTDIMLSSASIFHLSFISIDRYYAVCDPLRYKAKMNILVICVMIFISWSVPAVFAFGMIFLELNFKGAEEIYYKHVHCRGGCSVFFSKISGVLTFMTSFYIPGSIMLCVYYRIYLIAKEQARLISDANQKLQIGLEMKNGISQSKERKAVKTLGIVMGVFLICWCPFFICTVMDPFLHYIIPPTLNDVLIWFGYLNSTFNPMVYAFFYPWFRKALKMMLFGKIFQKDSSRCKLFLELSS
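Test system: RD-HGA16 CHO cells with stable hTAAR1 and Gα16 / Probe or stimulus: EC80 β-phenethylamine stimulus / Times: seeding 17-24 h prior, 75-min 37 °C, 30-min RT dye loading / Detection: Fluo-8 calcium-sensitive fluorescence / Read-out basis: % inhibition scaled between DMSO and EC80 PEA controls / Repeats: singlicate, one well per test compound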
TAAR1 agonist – agonists of human TAAR1; 360,000 tested, 0.99% active; AID 624467; activation, % at 3 µM; CHO RD-HGA16 TAAR1, Fluo-8 calcium fluorescence; vehicle wells 0%, saturating PEA agonist 100%; Q96RJ0;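 active = activation above the mean activation of all test compounds in the run plus 3 SD, cut at about 38% in these data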
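Repeats: no replicates (n 1) | Material: CHO-derived RD-HGA16 cells with stable Gα16 and human TAAR1 | Technique: Kinetic Fluo-8 calcium fluorescence | Schedule: 17-24 h seeding, 75 min 37 °C dye, 30 min RT | Evaluation: % activation from peak over basal fluorescence ratio, DMSO-to-PEA scaled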
An asterisk follows results filed as active; x = no result shown.

SMILES	OX1R antag-1	OX1R antag-2	GPR7 antag	CHO parental Ca	TAAR1 antagonist	TAAR1 agonist
Clc1ccc(-c2csc(NCC3CCCO3)n2)cc1 (centres undefined)	x	x	x	x	-17.4	-0.1
Cn1cnnc1SCc1ccc(C(=O)N=Nc2c(O)n(Cc3ccc(Cl)cc3)c3ccccc23)cc1	12.3	1.0	-4.3	-16.7	23.7	10.2
CC(C)(C)c1ccc(C(=O)NC(=O)CSc2n[nH]c(N)n2)cc1	4.9	-6.7	x	-9.7	-1.7	23.5
Cc1ccccc1Nc1c([N+](=O)[O-])cncc1[N+](=O)[O-]	63.0*	2.5	-28.4	-4.6	-20.2	-0.6
O=C(Nc1cccc(-c2cccc(Cl)c2)c1)C1CCN(Cc2nccs2)CC1	x	x	x	x	36.7	23.6
CCOC(=O)C1CCN(C(=O)c2ccc3c(c2)S(=O)(=O)c2ccccc2C3=O)CC1	31.8	-41.9	-20.1	-30.1	0.6	-0.9
CN(C)c1ccc(C#Cc2ccc3cc(CCCO)oc(=O)c3c2)cc1	0.0	-2.8	x	-3.5	3.4	10.9
CCOC(=O)C1=C(COC(=O)/C=C/c2ccc(OC)cc2)NC(=O)NC1C (centres undefined)	x	x	x	x	42.7	13.2
Cc1cc(C(=O)COC(=O)c2ccc(N)c([N+](=O)[O-])c2)c(C)n1-c1ccc2c(c1)OCO2	47.2*	3.9	-2.6	23.7	31.6	-0.3
CC(=O)c1ccc(Nc2nc(C(N)Cc3ccc(C(F)(F)F)cc3)cs2)cc1 (centres undefined)	x	x	x	x	35.7	52.4*
CC(=O)c1cccc(NC(=O)CSc2ccc(-c3ccco3)nn2)c1	10.4	-23.1	7.4	-15.9	-1.4	2.0
Cc1ccc2nc(/C(C#N)=C\c3ccc(N4CCOCC4)o3)[nH]c2c1	25.5	-1.6	-15.7	-1.5	20.8	43.1*
O=C1C=CC2(O[C@H](c3ccccc3)[C@@H](c3ccccc3)O2)[C@H](Sc2ccccc2O)C1	x	x	x	x	6.1	11.0
O=C(CSc1nnc(Cc2cccs2)n1Cc1ccco1)Nc1cc(Cl)cc(Cl)c1	20.7	-33.3	-11.4	-17.9	30.3	9.6
CCCn1c(=NC(=O)c2ccco2)c(C(=O)OCC)cc2c(=O)n3ccccc3nc21	32.2*	-29.8	-5.4	-13.8	-13.9	12.4
COc1ccc(OC)c(CN(CC(F)(F)F)S(=O)(=O)c2ccccc2Br)c1	x	x	x	x	-1.4	1.3
C[C@H](NC(=O)c1nc[nH]c1C(=O)NCc1ccc(CNC(=O)OC(C)(C)C)cc1)C(=O)OCc1ccccc1	16.7	40.2	x	12.3	82.0*	21.0
Cn1c2ccccc2c2c(=O)oc3ccccc3c21	61.3*	25.1	x	-5.5	-21.9	0.9
Cc1cc(-c2ccc(C)c(S(=O)(=O)NCc3cccc(Br)c3)c2)on1	37.9*	9.0	14.2	3.0	25.6	0.4
CC(Sc1nc(N)cc(N)n1)C(=O)NCCC1=CCCCC1 (centres undefined)	-0.8	-6.6	x	-7.9	15.0	38.4*
CCCCNc1cccc2c1S(=O)(=O)N[C@@H](CC(C)C)CO2	x	x	x	x	-13.2	-0.1
C[C@@H](C(=O)NNC(=O)c1ccc(Cl)cc1)N1C(=O)C2CC=CCC2C1=O (some centres undefined)	8.0	-29.6	x	-13.8	-21.2	0.3
CC(=O)c1ccsc1-c1c(C)cc2oc(=O)cc(-c3ccccc3)c2c1C	24.3	-14.8	x	-32.0	-42.2	0.6
COc1ccccc1CCNC(=O)c1cc(C2CC2)nc2c1cnn2C(C)C	x	x	x	x	14.1	2.8
CCCc1ccc(Oc2cn[nH]c2-c2ccc(O)cc2O)cc1	-6.2	22.0	-7.3	34.7*	18.2	20.2
COc1ccc(N(C)C(=O)CCS(=O)(=O)c2cccc3nonc23)c(OC)c1	60.9*	-20.2	4.4	0.9	8.0	0.2
CCOc1ccc(OCC(=O)OCC(=O)NNC(=O)c2ccc([N+](=O)[O-])cc2)cc1	56.8*	3.3	x	6.9	1.7	0.8
CCOc1ccc(S(=O)(=O)NCCC(=O)N2CCN(C(C)=O)CC2)cc1	x	x	x	x	-10.0	1.6
Cc1cc(C(=O)CSc2nnnn2-c2ccccc2)c(C)n1CC1CCCO1 (centres undefined)	17.6	-14.7	1.0	-0.7	3.5	3.9
N#Cc1cccc2cnccc12	37.9	-3.5	19.5*	-8.0	-25.5	6.0

Assay outcomes (PubChem)
